Assay results taken from paper PMC11362799 (The Journal of Biological Chemistry, 2024).

Molecular target: T1, human Gal-4C (Homo sapiens, UniProt P56470)
T1 sequence (P56470 179-323): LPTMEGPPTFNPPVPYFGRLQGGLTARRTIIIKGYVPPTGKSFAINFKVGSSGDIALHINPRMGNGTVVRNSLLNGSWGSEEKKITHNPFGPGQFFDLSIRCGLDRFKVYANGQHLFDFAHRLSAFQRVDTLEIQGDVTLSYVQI
Assay: Competitive solid-phase assay: Gal-4C binding to immobilized asialofetuin
Procedure, shortened: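 Human Gal-4C (residues 179–323, C-terminal His-tag, E. coli BL21) at 60 μg/ml final was preincubated 2 h at 37 °C with serially diluted glycan inhibitors; lactose was the reference. Mixtures went onto wells coated overnight at 4 °C with 10 µg/ml ASF (carbonate, pH 9.6) and BSA-blocked, for 2 h at 37 °C. Detection: biotinylated anti-Gal-4, HRP-streptavidin, TMB, A450. Values are means ± SEM from a representative of three experiments.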

IC50: 7 mM
Compound: OC[C@H]1O[C@@H](O[C@H]2[C@H](O)[C@@H](O)C(O)O[C@@H]2CO)[C@H](O)[C@@H](O)[C@H]1O (mixture of isomers) [lactose]
